# Data published in article PMC7867784 (Translational Lung Cancer Research, 2021).
# System: Japanese patients with RET-rearranged NSCLC
# Experiment: ALL-RET phase 1/2 trial: safety
# Format: in vivo, human
# In short: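 Adverse events were graded by NCI CTCAE v4.0, with causal relation to treatment recorded separately. Dose finding used a 3+3 de-escalation design with 3–6 patients per cohort. DLT was evaluated over the first 21-day cycle and defined as grade ≥4 thrombopenia, grade ≥3 febrile neutropenia, grade ≥4 neutropenia lasting ≥4 days, or grade ≥3 non-hematologic toxicity, with specified exceptions. Follow-up ran until January 2019.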
structure (smiles),measurement,setting,value
CCc1cc2c(cc1N1CCC(N3CCOCC3)CC1)C(C)(C)c1[nH]c3cc(C#N)ccc3c1C2=O [alectinib],grade 4 AEs,450 mg BID,no grade 4 AEs were observed
same,"Aspartate aminotransferase increase, any grade, number (total)",450 mg BID (N=28),9
same,"Aspartate aminotransferase increase, any grade, number [causally related]",450 mg BID (N=28),7
same,"Aspartate aminotransferase increase, any grade, percent (total)",450 mg BID (N=28),32.1%
same,"Aspartate aminotransferase increase, any grade, percent [causally related]",450 mg BID (N=28),25.0%
same,"Aspartate aminotransferase increase, grade 1–2, number (total)",450 mg BID (N=28),9
same,"Aspartate aminotransferase increase, grade 1–2, number [causally related]",450 mg BID (N=28),7
same,"Aspartate aminotransferase increase, grade 3, number",450 mg BID (N=28),0
same,"Aspartate aminotransferase increase, grade 4, number",450 mg BID (N=28),0
same,"Bilirubin increase, any grade, number (total)",450 mg BID (N=28),6 [6]
same,"Bilirubin increase, any grade, number [causally related]",450 mg BID (N=28),6 [6]
same,"Bilirubin increase, any grade, percent",450 mg BID (N=28),21.4%
same,"Bilirubin increase, grade 1–2, number (total)",450 mg BID (N=28),5 [5]
same,"Bilirubin increase, grade 1–2, number [causally related]",450 mg BID (N=28),5 [5]
same,"Bilirubin increase, grade 3, number (total)",450 mg BID (N=28),1 [1]
same,"Bilirubin increase, grade 3, number [causally related]",450 mg BID (N=28),1 [1]
same,"Bilirubin increase, grade 4, number",450 mg BID (N=28),0
same,"Constipation, any grade, number [causally related]",450 mg BID (N=28),12
same,"Constipation, any grade, percent (total)",450 mg BID (N=28),57.1%
same,"Constipation, any grade, percent [causally related]",450 mg BID (N=28),42.9%
same,"Constipation, grade 1–2, number (total)",450 mg BID (N=28),16
same,"Constipation, grade 1–2, number [causally related]",450 mg BID (N=28),12
same,"Constipation, grade 3, number",450 mg BID (N=28),0
same,"Constipation, grade 4, number",450 mg BID (N=28),0
same,"Creatine phosphokinase increase, any grade, number (total)",450 mg BID (N=28),13 [13]
same,"Creatine phosphokinase increase, any grade, number [causally related]",450 mg BID (N=28),13 [13]
same,"Creatine phosphokinase increase, any grade, percent",450 mg BID (N=28),46.4%
same,"Creatine phosphokinase increase, grade 1–2, number (total)",450 mg BID (N=28),12 [12]
same,"Creatine phosphokinase increase, grade 1–2, number [causally related]",450 mg BID (N=28),12 [12]
same,"Creatine phosphokinase increase, grade 3, number (total)",450 mg BID (N=28),1 [1]
same,"Creatine phosphokinase increase, grade 3, number [causally related]",450 mg BID (N=28),1 [1]
same,"Creatine phosphokinase increase, grade 4, number",450 mg BID (N=28),0
same,"Creatinine increase, any grade, number (total)",450 mg BID (N=28),8 [8]
same,"Creatinine increase, any grade, number [causally related]",450 mg BID (N=28),8 [8]
same,"Creatinine increase, any grade, percent",450 mg BID (N=28),28.6%
same,"Creatinine increase, grade 1–2, number (total)",450 mg BID (N=28),8 [8]
same,"Creatinine increase, grade 1–2, number [causally related]",450 mg BID (N=28),8 [8]
same,"Creatinine increase, grade 3, number",450 mg BID (N=28),0
same,"Creatinine increase, grade 4, number",450 mg BID (N=28),0
same,"Diarrhea, any grade, number (total)",450 mg BID (N=28),3
same,"Diarrhea, any grade, number [causally related]",450 mg BID (N=28),2
same,"Diarrhea, any grade, percent (total)",450 mg BID (N=28),10.7%
same,"Diarrhea, any grade, percent [causally related]",450 mg BID (N=28),7.1%
same,"Diarrhea, grade 1–2, number (total)",450 mg BID (N=28),2 [2]
same,"Diarrhea, grade 1–2, number [causally related]",450 mg BID (N=28),2 [2]
same,"Diarrhea, grade 3, number (total)",450 mg BID (N=28),1
same,"Diarrhea, grade 3, number [causally related]",450 mg BID (N=28),0
same,"Diarrhea, grade 4, number",450 mg BID (N=28),0
same,"Hyponatraemia, any grade, number (total)",450 mg BID (N=28),1 [1]
same,"Hyponatraemia, any grade, number [causally related]",450 mg BID (N=28),1 [1]
same,"Hyponatraemia, any grade, percent",450 mg BID (N=28),3.6%
same,"Hyponatraemia, grade 1–2, number",450 mg BID (N=28),0
same,"Hyponatraemia, grade 3, number (total)",450 mg BID (N=28),1 [1]
same,"Hyponatraemia, grade 3, number [causally related]",450 mg BID (N=28),1 [1]
same,"Hyponatraemia, grade 4, number",450 mg BID (N=28),0
same,"Neutropenia, any grade, number (total)",450 mg BID (N=28),1 [1]
same,"Neutropenia, any grade, number [causally related]",450 mg BID (N=28),1 [1]
same,"Neutropenia, any grade, percent",450 mg BID (N=28),3.6%
same,"Neutropenia, grade 1–2, number",450 mg BID (N=28),0
same,"Neutropenia, grade 3, number (total)",450 mg BID (N=28),1 [1]
same,"Neutropenia, grade 3, number [causally related]",450 mg BID (N=28),1 [1]
same,"Neutropenia, grade 4, number",450 mg BID (N=28),0
same,"Pneumonitis, any grade, percent (total)",450 mg BID (N=28),3.6%
same,"Pneumonitis, any grade, percent [causally related]",450 mg BID (N=28),0.0%
same,"Pneumonitis, grade 1–2, number",450 mg BID (N=28),0
same,"Pneumonitis, grade 3, number (total)",450 mg BID (N=28),1 [1]
same,"Pneumonitis, grade 3, number [causally related]",450 mg BID (N=28),1 [1]
same,"Pneumonitis, grade 4, number",450 mg BID (N=28),0
same,"Constipation, any grade, number (total)","450 mg BID (N=28; phase 1 N=3, phase 2 N=25)",16
same,dose reduction due to toxicity,"450 mg BID, 28 patients",no patients required a dose reduction
same,patients whose treatment was discontinued due to pneumonitis,"450 mg BID, out of 28 patients",1
same,"Alkaline phosphatase increase, any grade, number (total)",600 mg BID (N=6),2 [2]
same,"Alkaline phosphatase increase, any grade, number [causally related]",600 mg BID (N=6),2 [2]
same,"Alkaline phosphatase increase, any grade, percent",600 mg BID (N=6),33.3%
same,"Alkaline phosphatase increase, grade 1–2, number (total)",600 mg BID (N=6),1[1]
same,"Alkaline phosphatase increase, grade 1–2, number [causally related]",600 mg BID (N=6),1[1]
same,"Alkaline phosphatase increase, grade 3, number (total)",600 mg BID (N=6),1[1]
same,"Alkaline phosphatase increase, grade 3, number [causally related]",600 mg BID (N=6),1[1]
same,"Alkaline phosphatase increase, grade 4, number",600 mg BID (N=6),0
same,"Cholangitis, any grade, number (total)",600 mg BID (N=6),1 [1]
same,"Cholangitis, any grade, number [causally related]",600 mg BID (N=6),1 [1]
same,"Cholangitis, any grade, percent",600 mg BID (N=6),16.7%
same,"Cholangitis, grade 1–2, number",600 mg BID (N=6),0
same,"Cholangitis, grade 3, number (total)",600 mg BID (N=6),1 [1]
same,"Cholangitis, grade 3, number [causally related]",600 mg BID (N=6),1 [1]
same,"Cholangitis, grade 4, number",600 mg BID (N=6),0
same,"Constipation, any grade, number (total)",600 mg BID (N=6),4 [4]
